KCC2 mod = modulates chloride dependent transport by human KCC2; Q9H2X9; KCC2 cells, thallium flux FluoZin-2 fluorescence; B-score of Tl+ flux slope (higher = more flux/activation; lower = inhibition) at 10 µM; hit rate 2.2% among 190,000; AID 1456;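 active means thallium flux slope and its plate-corrected score both differing from the plate sample mean at a set confidence after two filtering rounds, in either direction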;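 further: slope of fluorescence scaled to starting intensity during 10 to 20 s after thallium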
p47phox inh = inhibitors of human p47phox binding | p47phox/p22phox peptide binding, fluorescence polarization, 2 h | AID 1274 | inhibition, % at 24.7 µM | P14598 | hit rate 0.53% among 220,000;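 active means inhibition above about 30%, limit read from the data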;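 further: 0% = p47phox with labelled peptide and 100% = labelled peptide alone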
Target sequence (P14598 whole entry, looked up): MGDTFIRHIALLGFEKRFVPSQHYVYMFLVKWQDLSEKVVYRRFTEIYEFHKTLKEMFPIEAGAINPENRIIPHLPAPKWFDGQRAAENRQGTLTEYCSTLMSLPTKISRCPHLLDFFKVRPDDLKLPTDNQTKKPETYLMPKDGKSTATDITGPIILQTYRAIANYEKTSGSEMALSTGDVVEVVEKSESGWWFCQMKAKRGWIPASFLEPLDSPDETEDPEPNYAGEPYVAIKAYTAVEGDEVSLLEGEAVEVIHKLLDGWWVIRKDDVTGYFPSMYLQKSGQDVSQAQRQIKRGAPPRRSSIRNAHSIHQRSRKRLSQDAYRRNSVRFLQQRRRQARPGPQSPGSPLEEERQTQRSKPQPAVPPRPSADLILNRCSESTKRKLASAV
ROMK mod = human ROMK K+ channel modulation, primary screen. Tet-inducible ROMK, thallium flux fluorescence; actives lie on both sides. P48048. hit rate 2% among 130,000. AID 1918. B-score at 10 µM;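 active means signal ratio slope over the read window, or its plate-corrected B-score, at least 3 SD from the plate mean, either direction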;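 further: B-score of the F/F0 ratio slope over 7 to 12 s after thallium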
RBBP9 inh = inhibitors of human serine hydrolase RBBP9 | O75884 | recombinant RBBP9, FP-Rh probe fluorescence polarization | inhibition, % at 7.94 µM | hit rate 0.2% among 220,000 | AID 1515;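 active means inhibition above the campaign mean of all tested compounds plus 3 SD, cut at about 14% in these data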;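 further: plate controls were DMSO wells with RBBP9 for no effect and wells lacking RBBP9 protein for full effect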
Target sequence (O75884 whole entry, looked up): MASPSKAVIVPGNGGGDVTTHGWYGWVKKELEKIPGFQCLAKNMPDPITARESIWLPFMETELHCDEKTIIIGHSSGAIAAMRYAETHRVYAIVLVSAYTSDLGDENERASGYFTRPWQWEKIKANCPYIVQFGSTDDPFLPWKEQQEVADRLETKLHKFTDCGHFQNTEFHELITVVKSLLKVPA
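Test system: recombinant human RBBP9. Quantity: 2.5 µM RBBP9 dispensing solution, before mixing. Detection: FP readout at 525/598 nm. Reagent: Serine-hydrolase probe FP-Rh, 375 nM pre-mixing. Measure: % inhibition. Control set: DMSO-treated enzyme wells and wells lacking RBBP9. Buffer or medium: Tris-NaCl-Pluronic buffer, pH 8.0. Times: preincubation 30 min plus labeling 45 min at 25 °C.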
WT yeast gro inh = growth inhibition of WT yeast, mitochondrial fusion screen | mitochondrial fusion phenotypic screen, WT strain | hit rate 2.1% among 190,000 | inhibition, % at 10 µM; in the data active means inhibition above about 58%; tested in S. cerevisiae
14-3-3 Bad inh = disrupts binding of bovine 14-3-3 zeta to phospho-Bad peptide; AID 781; TR-FRET 14-3-3zeta/Dy647-pBad peptide displacement, 1 h; hit rate 0.71% among 220,000; inhibition, % at 21.7 µM; P63103;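 active means inhibition above about 70%, limit read from the data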;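 further: 0% = full 14-3-3 plus peptide FRET controls and 100% = background without 14-3-3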
ROMK hit retest = confirmation of human ROMK potassium channel modulators; shares compounds with ROMK mod; ROMK thallium flux, fluorescence ratio; hits give low values; normalized thallium flux (F/F0 slope) at 10 µM; hit rate 54% among 3,000; AID 1917;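 active means Flux at 10 µM at least 3 SD below or above vehicle control mean in one or both replicates; inconclusive means no clear call, values can overlap the other calls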
An asterisk follows results filed as active; i = inactive; ? = inconclusive; nt = no result shown. An excerpt weighted towards active compounds, which were near 5.8% of everything screened.

SMILES | KCC2 mod | p47phox inh | ROMK mod | RBBP9 inh | WT yeast gro inh | 14-3-3 Bad inh | ROMK hit retest
CCN(CC)S(=O)(=O)c1ccc(Cl)c(NC(=O)COC(=O)c2ccc(O)cc2)c1 | -0.97 | -12 | -1.8 | -6 | -19 | -5 | 0.074
O=C(Cn1nc(CNc2ccc(Cl)cc2)[n+]2c1CCCCC2)c1ccc(Br)cc1 | -0.17 | -147 | -3.7* | -1 | 8 | 4 | 0.053*
Cc1ccc(S(=O)(=O)NCc2ccc(C(=O)N3CCN(c4ccccn4)CC3)cc2)cc1 | nt | -4 | nt | -14 | -4 | 0 | nt
O=C(NCC1CCCO1)c1cncc(Br)c1 (stereo not drawn) | 0.93 | 1 | 0.51 | 0 | 1 | 1 | nt
CC(=O)Nc1cccc2c1C(=O)N(c1ccc(C)cc1)C2=O | -0.26 | -13 | -2.7* | 6 | -12 | -9 | 0.076
CCOc1ccc(C(CC(=O)O)NC(=O)c2cccs2)cc1OC (stereo not drawn) | 1.2 | 7 | 0.26 | -6 | -5 | -17 | nt
O=C(CCl)Nc1nc(-c2ccco2)c(-c2ccco2)s1 | -2 | -26 | -4.2* | -4 | 11 | 17 | 0.053*
CC(C)OC(=O)C[N+](C)(C)CCN1C(=O)C2C(c3ccccc3)C=CC(c3ccccc3)C2C1=O (stereo not drawn) | -1.1 | 10 | -3.3* | -1 | 4 | -5 | ?
Fc1cccc(F)c1-n1c(CN2CCCC2)csc1=S | -0.02 | 13 | 0.19 | -1 | 2 | -9 | nt
COC(=O)CSC1=C(C#N)C(c2ccc(F)cc2)CC(=O)N1 (stereo not drawn) | 0.78 | -5 | nt | -7 | -3 | 6 | nt
CCN(CC)C(=O)CCSc1nnc(-c2ccco2)o1 | -0.055 | -3 | 1.3 | 0 | -18 | -8 | 0.073
COc1ccc2cc(C(=O)N/N=C/c3sc4ccccc4c3O)ccc2c1 | i | -69 | -2.8* | -32 | 1 | -15 | 0.048*
S=C(NCc1ccc(Cl)cc1)NN1CCOCC1 | 0.46 | 0 | 1.1 | -4 | -3 | -15 | nt
CCOc1ccc(C2C(C(=O)Nc3cc(C)on3)c3ccccc3C(=O)N2CCN2CCOCC2)cc1 (stereo not drawn) | nt | 5 | -4.1* | 4 | -4 | -6 | 0.08
Cc1ccc2nsnc2c1NC(=O)CCl | 0.089 | -1 | -13* | 1 | -10 | -5 | 0.079
CN(C)CCN(C(=O)c1ccc(N2C(=O)CCC2=O)cc1)c1nc2cc3c(cc2s1)OCCO3 | -0.34 | nt | 2.7 | -3 | -6 | 3 | nt
Cc1[nH]c(=S)c(C#N)c(-c2ccco2)c1C(=O)N(C)C | 0.36 | 8 | 0.095 | 1 | 8 | -17 | nt
CC1(C)CC(=O)C(C=NCCN2CCN(C3CC(=O)N(c4ccc(Cl)c(Cl)c4)C3=O)CC2)=C(O)C1 (stereo not drawn) | -0.14 | -5 | -6.7* | -10 | -6 | -6 | 0.077
C/C(=N\NC(=O)c1ccccc1F)c1ccc2c(c1)Nc1ccccc1S2 | -0.83 | -63 | nt | 8 | 10 | -2 | 0.07
N#C/C(=C\c1ccc(C#N)cc1)C(=O)N1CCCC1 | -0.085 | -6 | -5.1* | 0 | -24 | -4 | 0.04*
CN(Cc1ccc2nonc2c1)Cc1nc(CC2CC2)no1 | 0.25 | -5 | -0.46 | 0 | 5 | -14 | nt
CCN(CC)CCCNC(=O)c1cc2c(-c3ccc(Cl)cc3)nn(C)c2s1 | nt | -33 | nt | -6 | 2 | 7 | 0.059*
CCOC(=O)c1c(NC(=O)CSc2nnc(-c3ccccc3)o2)sc(C(C)=O)c1C | -1.5 | -79 | nt | -6 | -31 | -17 | nt
CC1CCCN(CCCCOc2cccc(Br)c2)C1 (stereo not drawn) | -0.77 | -3 | nt | 5 | 41 | -2 | nt
C=CCn1c(SCC(N)=O)nnc1-c1cnccn1 | 0.06 | -1 | 0.53 | 1 | nt | -3 | nt
SMILES | KCC2 mod | p47phox inh | ROMK mod | RBBP9 inh | WT yeast gro inh | 14-3-3 Bad inh | ROMK hit retest
CCOC(=O)c1[nH]c(C)c(C(=O)O)c1C | -1.1 | -4 | -0.43 | 5 | 10 | 0 | nt
CCCC(=O)c1c[nH]c(C(=O)NCc2cccnc2)c1 | -0.39 | -7 | -0.29 | -10 | 0 | 2 | nt
CCCCOC(=O)C1CCC[C@@H](C)N1 (stereo partly drawn) | -0.34 | -12 | nt | -3 | -22 | 8 | 0.079
CN(C)c1nc(Oc2ccc(C(=O)OCC(=O)Nc3ccccc3)cc2)nc(N(C)C)n1 | -1.8 | -23 | nt | -8 | -4 | 8 | 0.08
CCOC(=O)C(CCCP(=O)(c1ccccc1)c1ccccc1)(NC(C)=O)C(=O)OCC | i | -4 | nt | -9 | nt | -4 | nt
Cc1ccccc1OC1=NS(=O)(=O)c2ccccc21 | -1.1 | -2 | -2.6* | -7 | -17 | 37 | 0.064*
COc1ccccc1N(Cc1ccccc1)S(=O)(=O)c1cccc(C(=O)Nc2ccc(C(C)=O)cc2)c1 | i | -11 | 1.1 | -5 | -9 | -11 | nt
COc1ccc(S(=O)(=O)N2CCOCC2)cc1NC(=O)CSc1n[nH]c(C(C)C)n1 | -0.069 | -10 | -0.045 | -7 | -9 | -13 | nt
O=C1c2ccccc2NC(c2cccc(O)c2)N1NS(=O)(=O)c1ccccc1 (stereo not drawn) | -0.035 | -9 | 0.24 | -7 | -10 | -11 | nt
COc1ccccc1C(=O)N/N=C(\C)c1ccc(NC(=O)C2CC2)cc1 | -0.086 | -5 | 0.18 | -3 | 1 | -14 | nt
Cc1ccccc1-n1cnc2c(sc3nc(N4CCOCC4)c4c(c32)CCCC4)c1=O | -0.43 | -1 | nt | 4 | nt | 6 | nt
CC(C)(C)NC(=O)NC(=O)CSc1n[nH]c(-c2ccccc2Br)n1 | 0.64 | -3 | -0.97 | 0 | 8 | -8 | nt
CC1(C)[C@H]2CC=C(CN3CCC(N4CCC(C(=O)N5CCCC5)CC4)CC3)[C@@H]1C2 | 0.96 | -17 | -0.45 | -4 | -2 | -8 | nt
CC(C)NC(=O)C1CCCN(c2nnc(-n3cccc3)s2)C1 (stereo not drawn) | 0.32 | 5 | nt | 1 | 4 | 2 | nt
CC(=O)Nc1ccc(S(=O)(=O)N2CCN(c3cnn(C)c(=O)c3Cl)CC2)cc1 | -0.012 | -4 | 0.95 | -9 | -4 | -4 | nt
CCOC(=O)C(C)Oc1cccc2c(=O)n(CC(=O)NCc3ccc(F)cc3)ccc12 (stereo not drawn) | 0.54 | 1 | 3.6* | -1 | nt | -2 | 0.088
O=C(Nc1cccnc1)c1ccc(Cl)c(S(=O)(=O)N2CCc3ccccc32)c1 | -1.2 | -14 | -3.8* | -21 | 60* | 0 | 0.066*
COc1cc(C2C3=C(Nc4ncnn42)c2ccccc2CC3)cc(OC)c1OC (stereo not drawn) | nt | 7 | 3.9* | 5 | -2 | 9 | 0.087
CCn1c(=O)c(=O)[nH]c2cc(C(=O)NC3CCCc4ccccc43)ccc21 (stereo not drawn) | -2.3 | -43 | 3.2* | -9 | -6 | 4 | 0.083
CC(=O)c1sccc1NC(=O)CC(C)(C)CC(=O)O | 0.14 | -27 | 0.97 | 0 | nt | 6 | nt
CCOC(=O)C(=CNc1ccccc1N1CCOCC1)C(=O)OCC | nt | -7 | nt | 6 | nt | -5 | 0.064*
COc1ccc(/C=C2/C(=O)OCc3cc(OC)c(OC)cc32)cc1 | -1 | -4 | 2.6* | -6 | -4 | 3 | 0.088
COc1cc(/C=C2\CC/C(=C\c3ccc(OCCO)c(OC)c3)C2=O)ccc1OCCO | i | -11 | -2.4* | -1 | -25 | -12 | ?
CCOC(=O)C(C)Sc1nnc(Cn2c(=O)sc3ccccc32)n1-c1ccccc1 (stereo not drawn) | -0.19 | -1 | nt | -7 | 1 | -1 | ?

Assay outcomes (PubChem BioAssay)
